Measurements as given in paper PMC5652008 (EBioMedicine, 2017).
Marks after values point to notes of the source that are not given here. Values belong to the molecule of their own block, whether it stands above or below them. Square brackets hold non-standard residues; d marks the D form. Peptide text beside a SMILES is read from it. * marks the point of attachment. Succinyl(4-O-cholesteryl) = CC(C)CCC[C@@H](C)[C@H]1CC[C@H]2[C@@H]3CC=C4C[C@@H](OC(=O)CCC(=O)*)CC[C@]4(C)[C@H]3CC[C@]12C; Sta = CC(C)C[C@H](N)[C@@H](O)CC(=O)O; Palmitoyl = CCCCCCCCCCCCCCCC(=O)*

What was measured:
BACE1 [1] = molecular target: T1, BACE1 (Homo sapiens, UniProt P56817); assay: Cell-based Aβ lowering IC50 assay; conditions: for Aβ40 production inhibition in HEK293 APP cells: 16 h / overnight incubation
Method in brief: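 Test compounds, free or Brain Shuttle-coupled, added in serial dilutions to HEK293 cells stably expressing wild-type human APP695, grown in Iscove's medium with 10% FBS to ~80% confluency. Construct dilution buffers served as control. Overnight at 37 °C, 5% CO2. Supernatant Aβ40 read by AlphaLISA: acceptor beads 1 h, then streptavidin donor beads 30 min, both at RT; emission at 615 nm. Compared with vehicle-treated cells; mean ± SEM.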

Thermodynamic = type: physicochemical; conditions: phosphate buffer
Method in brief: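 Equilibrium solubility measured in 0.05 M phosphate buffer, pH 6.5.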

BACE1 [2] = molecular target: T1, BACE1; assay: SPR binding assay on immobilized BACE1
Method in brief: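 SPR at 18 °C in the immobilization buffer. Peptide titrations used 2-fold dilution steps, run either as single-cycle kinetics (5 concentrations) or multi-cycle kinetics (10 concentrations). Two protein surfaces and an activated/deactivated CM5 reference surface were measured in parallel on one sensor.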

plasma Aβ = assay: Plasma Aβ40 after single i.v. dose in mice; type: in vivo, C57BL/6 J mice; conditions: 5 h post dose
Method in brief: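 Nine-week-old female mice received one i.v. injection of test compound at 0.003–3 mg/kg, with the buffer alone as vehicle control; three animals per group. Under anaesthesia, blood was collected into EDTA tubes, spun 8 min at 1600 × g, and plasma diluted 1:10 in 0.2% diethanolamine before solid-phase extraction.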

[3] = tested on: Aβ production in human stem-cell derived neurons; assay: Human neural stem cell-based Aβ40 inhibition assay; conditions: 48 h incubation
Method in brief: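 Neurons differentiated from SB-AD3 human iPSCs (healthy adult donor fibroblasts) via embryoid bodies and dual SMAD inhibition. Doses 0.128–10,000 nM (three independent differentiations) or 0.001024–80 nM (one differentiation), two technical replicates per dose. Vehicle was histidine/NaCl/1.3 mM hydroxypropyl-β-cyclodextrin for peptides and DMSO for small molecules. Aβ40 read by AlphaLISA at 615 nm, compared with vehicle-treated cells; means ± SEM.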

[4] = pH 6.5, Solubility pH 6.5, Table 1, phosphate buffer 0.05 M

T1 sequence (P56817 46-501): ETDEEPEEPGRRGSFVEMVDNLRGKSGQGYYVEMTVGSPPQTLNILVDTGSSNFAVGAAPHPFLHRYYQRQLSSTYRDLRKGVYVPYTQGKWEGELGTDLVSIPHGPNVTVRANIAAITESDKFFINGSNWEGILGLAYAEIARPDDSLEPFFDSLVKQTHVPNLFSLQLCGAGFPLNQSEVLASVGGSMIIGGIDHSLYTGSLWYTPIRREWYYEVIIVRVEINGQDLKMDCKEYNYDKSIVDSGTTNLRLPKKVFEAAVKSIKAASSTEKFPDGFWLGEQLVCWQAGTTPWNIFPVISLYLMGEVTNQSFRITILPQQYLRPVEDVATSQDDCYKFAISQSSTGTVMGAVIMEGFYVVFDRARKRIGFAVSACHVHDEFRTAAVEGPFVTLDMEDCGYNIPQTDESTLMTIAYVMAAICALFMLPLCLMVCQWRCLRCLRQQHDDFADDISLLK

Molecule: CC(C)C[C@H](NC(=O)[C@H](CC(N)=O)NC(=O)[C@@H](NC(=O)[C@@H](N)CCC(=O)O)C(C)C)[C@@H](O)CC(=O)N[C@H](C(=O)N[C@@H](C)C(=O)N[C@@H](CCC(=O)O)C(=O)N1CCC[C@@H]1C(=O)N[C@@H](CCCCN)C(N)=O)C(C)C [Pep#2, Glu-Val-Asn-Sta-Val-Ala-Glu-DPro-Lys-NH2] (H-EVN[Sta]VAE[dP]K-NH2; N-terminus assumed)
IC50 (BACE1 [1]): > 40000 nM

Molecule: CC(C)CCC[C@@H](C)[C@H]1CC[C@H]2[C@@H]3CC=C4C[C@@H](OC(=O)CCC(=O)NCCCC[C@H](NC(=O)[C@H]5CCCN5C(=O)[C@H](CCC(=O)O)NC(=O)[C@H](C)NC(=O)[C@@H](NC(=O)C[C@H](O)[C@H](CC(C)C)NC(=O)[C@H](CC(N)=O)NC(=O)[C@@H](NC(=O)[C@@H](N)CCC(=O)O)C(C)C)C(C)C)C(N)=O)CC[C@]4(C)[C@H]3CC[C@]12C [Pep#3, Glu-Val-Asn-Sta-Val-Ala-Glu-DPro-Lys(ε-Chol'ester’)-NH2] (H-EVN[Sta]VAE[dP]K(Succinyl(4-O-cholesteryl))-NH2; N-terminus assumed)
IC50 (BACE1 [1]): 0.4 nM
solubility thermodynamic (Thermodynamic; pH 6.5): > 3000 µg/mL

Molecule: CCCCCCCCCCCCCCCC(=O)NCCCC[C@H](NC(=O)[C@H]1CCCN1C(=O)[C@H](CCC(=O)O)NC(=O)[C@H](C)NC(=O)[C@@H](NC(=O)C[C@H](O)[C@H](CC(C)C)NC(=O)[C@H](CC(N)=O)NC(=O)[C@@H](NC(=O)[C@@H](N)CCC(=O)O)C(C)C)C(C)C)C(N)=O [Pep#4, Glu-Val-Asn-Sta-Val-Ala-Glu-DPro-Lys(ε-Palmitoyl)-NH2] (H-EVN[Sta]VAE[dP]K(Palmitoyl)-NH2; N-terminus assumed)
IC50 (BACE1 [1]): 6 nM
solubility thermodynamic (Thermodynamic; pH 6.5): < 1 µg/mL

IC50 (BACE1 [1]): > 40000 nM
Molecule: CC[C@H](C)[C@H](NC(=O)[C@H](Cc1ccccc1)NC(=O)[C@H](Cc1ccc(O)cc1)NC(=O)[C@@H]1CCCN1C(=O)[C@H](Cc1ccc(O)cc1)NC(C)=O)C(=O)N1CCC[C@H]1C(=O)N[C@@H](CC(C)C)C(N)=O [Pep#5, Ac-Tyr-Pro-Tyr-Phe-Ile-Pro-Leu-NH2]

solubility thermodynamic (Thermodynamic; [4]): < 1 µg/mL
Molecule: CC[C@H](C)[C@H](NC(=O)[C@H](Cc1ccccc1)NC(=O)[C@H](Cc1ccc(O)cc1)NC(=O)[C@@H]1CCCN1C(=O)[C@@H](N)Cc1ccc(O)cc1)C(=O)N1CCC[C@H]1C(=O)N[C@@H](CC(C)C)C(=O)NCC(=O)NCC(=O)NCC(=O)N[C@@H](CCC(=O)O)C(=O)N[C@H](C(=O)N[C@@H](CC(N)=O)C(=O)N[C@@H](CC(C)C)[C@@H](O)CC(=O)N[C@H](C(=O)N[C@@H](C)C(=O)N[C@@H](CCC(=O)O)C(=O)N1CCC[C@@H]1C(=O)N[C@@H](CCCCNC(=O)CCC(=O)O[C@H]1CC[C@@]2(C)C(=CC[C@H]3[C@@H]4CC[C@H]([C@H](C)CCCC(C)C)[C@@]4(C)CC[C@@H]32)C1)C(N)=O)C(C)C)C(C)C [Pep#7, Tyr-Pro-Tyr-Phe-Ile-Pro-Leu-Gly-Gly-Gly-Glu-Val-Asn-Sta-Val-Ala-Glu-DPro-Lys(Chol'ester’)-NH2]

solubility thermodynamic (Thermodynamic; [4]): > 718 µg/mL
Molecule: CC[C@H](C)[C@H](NC(=O)[C@H](Cc1ccccc1)NC(=O)[C@H](Cc1ccc(O)cc1)NC(=O)[C@@H]1CCCN1C(=O)[C@@H](N)Cc1ccc(O)cc1)C(=O)N1CCC[C@H]1C(=O)N[C@H](CCCCN)C(=O)NCC(=O)N[C@H](CCCCN)C(=O)NCC(=O)N[C@@H](CCC(=O)O)C(=O)N[C@H](C(=O)N[C@@H](CC(N)=O)C(=O)N[C@@H](CC(C)C)[C@@H](O)CC(=O)N[C@H](C(=O)N[C@@H](C)C(=O)N[C@@H](CCC(=O)O)C(=O)N1CCC[C@@H]1C(=O)N[C@@H](CCCCNC(=O)CCC(=O)O[C@H]1CC[C@@]2(C)C(=CC[C@H]3[C@@H]4CC[C@H]([C@H](C)CCCC(C)C)[C@@]4(C)CC[C@@H]32)C1)C(N)=O)C(C)C)C(C)C [Pep#9, Tyr-Pro-Tyr-Phe-Ile-Pro-DLys-Gly-DLys-Gly-Glu-Val-Asn-Sta-Val-Ala-Glu-DPro-Lys(Chol'ester’)-NH2]

Molecule: CC[C@H](C)[C@H](NC(=O)[C@H](Cc1ccccc1)NC(=O)[C@H](Cc1ccc(O)cc1)NC(=O)[C@@H]1CCCN1C(=O)[C@@H](N)Cc1ccc(O)cc1)C(=O)N1CCC[C@H]1C(=O)N[C@@H](C)C(=O)NCC(=O)N[C@H](CCCCN)C(=O)NCC(=O)N[C@@H](CCC(=O)O)C(=O)N[C@H](C(=O)N[C@@H](CC(N)=O)C(=O)N[C@@H](CC(C)C)[C@@H](O)CC(=O)N[C@H](C(=O)N[C@@H](C)C(=O)N[C@@H](CCC(=O)O)C(=O)N1CCC[C@@H]1C(=O)N[C@@H](CCCCNC(=O)CCC(=O)O[C@H]1CC[C@@]2(C)C(=CC[C@H]3[C@@H]4CC[C@H]([C@H](C)CCCC(C)C)[C@@]4(C)CC[C@@H]32)C1)C(N)=O)C(C)C)C(C)C [Pep#10, Tyr-Pro-Tyr-Phe-Ile-Pro-Ala-Gly-DLys-Gly-Glu-Val-Asn-Sta-Val-Ala-Glu-DPro-Lys(Chol'ester’)-NH2] (H-YPYFIPAG[dK]GEVN[Sta]VAE[dP]K(Succinyl(4-O-cholesteryl))-NH2; N-terminus assumed)
solubility thermodynamic (Thermodynamic; pH 6.5): > 2450 µg/mL

kon (BACE1 [2]; BACE1 surface, 18 °C, pH 4.5): 1.1–1.3·10^5 1/Ms
Selectivity for BACE1 (BACE1 [2]; ratio KD(BACE2)/KD(BACE1)): > 15 ^a
Molecule: CC[C@H](C)[C@H](NC(=O)[C@H](Cc1ccccc1)NC(=O)[C@H](Cc1ccc(O)cc1)NC(=O)[C@@H]1CCCN1C(=O)[C@@H](N)Cc1ccc(O)cc1)C(=O)N1CCC[C@H]1C(=O)N[C@H](CCCCN)C(=O)NCC(=O)N[C@H](CCCCN)C(=O)NCC(=O)N[C@@H](CCC(=O)O)C(=O)N[C@H](C(=O)N[C@@H](CC(N)=O)C(=O)N[C@@H](CC(C)C)[C@@H](O)CC(=O)N[C@H](C(=O)N[C@@H](C)C(=O)N[C@@H](CCC(=O)O)C(=O)N1CCC[C@@H]1C(N)=O)C(C)C)C(C)C [Pep#12, Tyr-Pro-Tyr-Phe-Ile-Pro-DLys-Gly-DLys-Gly-Glu-Val-Asn-Sta-Val-Ala-Glu-DPro-NH2]

Aβ40 production inhibition in HEK293 APP cells (BACE1 [1]): blocked production of Aβ40
Molecule: CC[C@H](C)[C@H](NC(=O)[C@H](Cc1ccccc1)NC(=O)[C@H](Cc1ccc(O)cc1)NC(=O)[C@@H]1CCCN1C(=O)[C@H](Cc1ccc(O)cc1)NC(=O)CNC(=O)CNC(=O)CN)C(=O)N1CCC[C@H]1C(=O)N[C@H](CCCCN)C(=O)NCC(=O)N[C@H](CCCCN)C(=O)NCC(=O)N[C@@H](CCC(=O)O)C(=O)N[C@H](C(=O)N[C@@H](CC(N)=O)C(=O)N[C@@H](CC(C)C)[C@@H](O)CC(=O)N[C@H](C(=O)N[C@@H](C)C(=O)N[C@@H](CCC(=O)O)C(=O)N1CCC[C@@H]1C(=O)N[C@@H](CCCCNC(=O)CCC(=O)O[C@H]1CC[C@@]2(C)C(=CC[C@H]3[C@@H]4CC[C@H]([C@H](C)CCCC(C)C)[C@@]4(C)CC[C@@H]32)C1)C(N)=O)C(C)C)C(C)C [Pep#14, Gly-Gly-Gly-Tyr-Pro-Tyr-Phe-Ile-Pro-DLys-Gly-DLys-Gly-Glu-Val-Asn-Sta-Val-Ala-Glu-DPro-Lys(Chol'ester’)-NH2] (H-GGGYPYFIP[dK]G[dK]GEVN[Sta]VAE[dP]K(Succinyl(4-O-cholesteryl))-NH2; N-terminus assumed)
Plasma Aβ40 inhibition (plasma Aβ; 0.003-3 mg/kg i.v., uncoupled peptides): Dose-dependent inhibition
Plasma Aβ level reduction (plasma Aβ; 3 mg/kg i.v., uncoupled peptide): 51%
Aβ production inhibition in human stem-cell derived neurons [3]: able to reduce the Aβ production

Aβ40 production inhibition in HEK293 APP cells (BACE1 [1]): blocked production of Aβ40
Molecule: CC[C@H](C)[C@H](NC(=O)[C@H](Cc1ccccc1)NC(=O)[C@H](Cc1ccc(O)cc1)NC(=O)[C@@H]1CCCN1C(=O)[C@H](Cc1ccc(O)cc1)NC(=O)CNC(=O)CNC(=O)CN)C(=O)N1CCC[C@H]1C(=O)N[C@H](CCCCN)C(=O)NCC(=O)N[C@H](CCCCN)C(=O)NCC(=O)N[C@@H](CCC(=O)O)C(=O)N[C@H](C(=O)N[C@@H](CC(N)=O)C(=O)N[C@@H](CC(C)C)[C@@H](O)CC(=O)N[C@H](C(=O)N[C@@H](C)C(=O)N[C@@H](CCC(=O)O)C(=O)N1CCC[C@@H]1C(N)=O)C(C)C)C(C)C [Pep#16, Gly-Gly-Gly-Tyr-Pro-Tyr-Phe-Ile-Pro-DLys-Gly-DLys-Gly-Glu-Val-Asn-Sta-Val-Ala-Glu-DPro-NH2] (H-GGGYPYFIP[dK]G[dK]GEVN[Sta]VAE[dP]-NH2; N-terminus assumed)
Aβ production inhibition in human stem-cell derived neurons [3]: able to reduce the Aβ production

Molecule: Ac-YPYFLPISAK-NH2 [Pep#6, Ac-Tyr-Pro-Tyr-Phe-Leu-Pro-Ile-Ser-Ala-Lys-NH2, reference compound]
IC50 (BACE1 [1]): > 40000 nM
